Data as given in ChEMBL document CHEMBL4359883, “4(1H)-quinolone derivatives overcome acquired resistance to anti-microtubule agents by targeting the colchicine site of β-tubulin” (Eur J Med Chem, 2019).
pIC50, pKd: −log10 of the molar value. Calls of active or inactive are those of the source. No cut-off for these calls is given here.

Experiments:
[1] = tested on: NCI-H1975; assay: Antiproliferative activity against human NCI-H1975 cells assessed as reduction in cell viability after 72 hrs by MTS assay; format: functional, cell-based; conditions: NCI-H1975, 72 h
In short: (§1)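 Cells plated at 2000/well, cultured overnight, then exposed to a range of compound concentrations for 72 h. MTS reagent added for 1–4 h at 37 °C and absorbance read at 490 nm. Cultured in RPMI 1640 or DMEM with 10% heat-inactivated FBS under 5% CO2. Data are the mean of three determinations.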

[2] = Toxicity in Balb/c mouse xenografted with human NCI-H1975 cells assessed as effect on body mass at 4 to 8 mg/kg, ip administered 3 times per week for 25 days; format: organism-based; conditions: in vivo, 600 h
In short: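 H1975 cells (2 × 10^6) injected subcutaneously into right flank of 6-week-old BALB/c nude mice; established tumors treated intraperitoneally with 4 or 8 mg/kg compound in DMSO, or DMSO, three times a week for 25 days (n = 6 per group). Body mass recorded before each injection.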

[3] = Toxicity in Balb/c mouse xenografted with human NCI-H1975 cells assessed as serum ALT level at 4 mg/kg, ip administered 3 times per week for 25 days (reference value: 36.6 +/- 5.9 IU/L); format: organism-based; conditions: in vivo, 600 h
[4] = Toxicity in Balb/c mouse xenografted with human NCI-H1975 cells assessed as serum ALT level at 8 mg/kg, ip administered 3 times per week for 25 days (reference value: 36.6 +/- 5.9 IU/L); format: organism-based; conditions: in vivo, 600 h
[5] = Toxicity in Balb/c mouse xenografted with human NCI-H1975 cells assessed as serum AST level at 4 mg/kg, ip administered 3 times per week for 25 days (reference value: 122 +/- 14.5 IU/L); format: organism-based; conditions: in vivo, 600 h
[6] = Toxicity in Balb/c mouse xenografted with human NCI-H1975 cells assessed as serum AST level at 8 mg/kg, ip administered 3 times per week for 25 days (reference value: 122 +/- 14.5 IU/L); format: organism-based; conditions: in vivo, 600 h
[7] = Toxicity in Balb/c mouse xenografted with human NCI-H1975 cells assessed as serum BUN level at 4 mg/kg, ip administered 3 times per week for 25 days (reference value: 18.5 +/- 1.6 mg/dl); format: organism-based; conditions: in vivo, 600 h
[8] = Toxicity in Balb/c mouse xenografted with human NCI-H1975 cells assessed as serum BUN level at 8 mg/kg, ip administered 3 times per week for 25 days (reference value: 18.5 +/- 1.6 mg/dl); format: organism-based; conditions: in vivo, 600 h
[9] = Toxicity in Balb/c mouse xenografted with human NCI-H1975 cells assessed as serum creatinine level at 4 mg/kg, ip administered 3 times per week for 25 days (reference value: 0.14 +/- 0.02 mg/dl); format: organism-based; conditions: in vivo, 600 h
[10] = Toxicity in Balb/c mouse xenografted with human NCI-H1975 cells assessed as serum creatinine level at 8 mg/kg, ip administered 3 times per week for 25 days (reference value: 0.14 +/- 0.02 mg/dl); format: organism-based; conditions: in vivo, 600 h
[11] = Induction of apoptosis in human NHFB cells assessed as PARP cleavage at 40 nM after 24 to 72 hrs by immunoblotting analysis; format: cell-based; conditions: 0.04 µM
[12] = Induction of apoptosis in human NHFB cells assessed as cleaved caspase 3 expression at 40 nM after 24 to 72 hrs by immunoblotting analysis; format: cell-based; conditions: 0.04 µM
[13] = Induction of apoptosis in human NHFB cells assessed as cytochrome c release at 40 to 80 nM after 24 hrs by immunoblotting analysis; format: cell-based; conditions: 0.08 µM
[14] = Cell cycle arrest in human NHFB cells assessed as effect on cell population at sub-G1 phase at 40 to 80 nM after 24 hrs by propidium iodide-staining based flow cytometry; format: ADME; conditions: 0.08 µM
In short: (§2)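 Cells treated for 24 h, then trypsinized and fixed overnight in ice-cold 70% ethanol. Stained for 30 min with propidium iodide (10 µg/mL) plus RNase (20 µg/mL), and DNA content measured by flow cytometry. Mean ± SD.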

[15] = Cell cycle arrest in human NHFB cells assessed as effect on cell population at G2/M phase at 40 to 80 nM after 24 hrs by propidium iodide-staining based flow cytometry; format: ADME; conditions: 0.08 µM; in short: as §2
[16] = molecular target: Tubulin; assay: Binding affinity to tubulin (unknown origin) assessed as dissociation constant by SPR analysis; format: protein-complex assay, Homo sapiens
In short: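 Biotin-tubulin (50 µg/mL) captured on a streptavidin chip to about 3,000 RU, with remaining sites blocked by biocytin and a free flow cell as reference. Compound injected at different concentrations in HBS-EP+ (pH 7.4) at 25 °C. KD obtained from steady-state fitting.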

[17] = tested on: KB; assay: Antiproliferative activity against human KB cells assessed as reduction in cell viability after 72 hrs by MTS assay; format: functional, cell-based; in short: as §1
[18] = tested on: CCRF-CEM; assay: Antiproliferative activity against human CCRF-CEM cells assessed as reduction in cell viability after 72 hrs by MTS assay; format: functional, cell-based; in short: as §1
[19] = Antiproliferative activity against human KBtax cells assessed as reduction in cell viability after 72 hrs by MTS assay; format: functional, cell-based; in short: as §1
[20] = Selectivity index, ratio of IC50 for human KBtax cells to IC50 for human KB cells; format: functional
[21] = Antiproliferative activity against human KB/VCR cells assessed as reduction in cell viability after 72 hrs by MTS assay; format: functional, cell-based; in short: as §1
[22] = Selectivity index, ratio of IC50 for human KB/VCR cells to IC50 for human KB cells; format: functional
[23] = Antiproliferative activity against human CCRF-CEM/VBL cells assessed as reduction in cell viability after 72 hrs by MTS assay; format: functional, cell-based; in short: as §1
[24] = Selectivity index, ratio of IC50 for human CCRF-CEM/VBL cells to IC50 for human CCRF-CEM cells; format: functional
[25] = molecular target: T1, Tubulin alpha (Homo sapiens) (UniProt P0DPH7+P68366+Q71U36+P68363+Q9BQE3+Q6PEY2+A6NHL2+Q9NY65); assay: Induction of microtubule depolymerization in human CL1-0 cells assessed as increase in alpha tubulin soluble form by immunoblot analysis; format: cell-based
In short: (§3)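 Lysate spun at 16,000 rpm for 15 min at room temperature. Soluble (monomer) and particulate (polymer) fractions immunoblotted for α-tubulin.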

[26] = molecular target: T1, Tubulin alpha (Homo sapiens); assay: Induction of microtubule depolymerization in human NCI-H1975 cells assessed as increase in alpha tubulin soluble form by immunoblot analysis; format: cell-based; in short: as §3
[27] = molecular target: Tubulin (Sus scrofa) (UniProt P02554+P02550); assay: Inhibition of porcine tubulin at 5 uM in presence of GTP measured every minute for 1 hr by microplate reader analysis; format: protein assay
[28] = molecular target: T2, Tubulin (Homo sapiens) (UniProt P68371+Q9H4B7+P0DPH7+P68366+Q13509+Q71U36+P04350+Q3ZCM7+P07437+P68363+Q9BQE3+Q6PEY2+Q13885+Q9BVA1+Q9BUF5); assay: Binding affinity to tubulin (unknown origin) assessed as increase in Beta-col fragment production at 100 uM after 30 mins by coomassie brilliant blue staining based trypsin proteolysis assay; format: protein-complex assay
In short: (§4)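 Tubulin (1 mg/mL) preincubated with 100 µM compound for 30 min at 30 °C in 0.1 M MES, 1 mM MgCl2, 1 mM EGTA, pH 6.9. Trypsin added at 25 µg/mL (1:40 w/w) for 10 min on ice. Fragments resolved on 15% SDS-PAGE, stained with Coomassie and quantified by densitometry.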

[29] = Antitumour activity against human KBtax cells xenografted in Balb/c mouse assessed as reduction in tumour size at 15 mg/kg, ip administered 3 times per week and measured after 21 days (reference value: 1109 +/- 128.3 mm3); format: functional
[30] = Toxicity in Balb/c mouse xenografted with human KBtax cells assessed as serum AST level at 15 mg/kg, ip administered 3 times per week and measured after 21 days (reference value: 94.2 +/- 12.5 IU/L); format: organism-based; conditions: in vivo, 504 h
[31] = Toxicity in Balb/c mouse xenografted with human KBtax cells assessed as serum BUN level at 15 mg/kg, ip administered 3 times per week and measured after 21 days (reference value: 17.8 +/-1.1 mg/dl); format: organism-based; conditions: in vivo, 504 h
[32] = Toxicity in Balb/c mouse xenografted with human KBtax cells assessed as serum creatinine level at 15 mg/kg, ip administered 3 times per week and measured after 21 days (reference value: 0.22 +/- 0.02 mg/dl); format: organism-based; conditions: in vivo, 504 h
[33] = molecular target: T2, Tubulin (Homo sapiens); assay: Binding affinity to tubulin (unknown origin) assessed as reduction in Beta-colfragment production at 100 uM after 30 mins by coomassie brilliant blue staining based trypsin proteolysis assay; format: protein-complex assay; in short: as §4
[34] = molecular target: T2, Tubulin (Homo sapiens); assay: Binding affinity to tubulin (unknown origin) assessed as reduction in alpha-N fragment production at 100 uM after 30 mins by coomassie brilliant blue staining based trypsin proteolysis assay; format: protein-complex assay; in short: as §4
[35] = molecular target: T2, Tubulin (Homo sapiens); assay: Binding affinity to tubulin (unknown origin) assessed as reduction in alpha-C fragment production at 100 uM after 30 mins by coomassie brilliant blue staining based trypsin proteolysis assay; format: protein-complex assay; in short: as §4

Sequence of Tubulin (Sus scrofa) (P02550 whole entry, looked up, the tested form may be a part): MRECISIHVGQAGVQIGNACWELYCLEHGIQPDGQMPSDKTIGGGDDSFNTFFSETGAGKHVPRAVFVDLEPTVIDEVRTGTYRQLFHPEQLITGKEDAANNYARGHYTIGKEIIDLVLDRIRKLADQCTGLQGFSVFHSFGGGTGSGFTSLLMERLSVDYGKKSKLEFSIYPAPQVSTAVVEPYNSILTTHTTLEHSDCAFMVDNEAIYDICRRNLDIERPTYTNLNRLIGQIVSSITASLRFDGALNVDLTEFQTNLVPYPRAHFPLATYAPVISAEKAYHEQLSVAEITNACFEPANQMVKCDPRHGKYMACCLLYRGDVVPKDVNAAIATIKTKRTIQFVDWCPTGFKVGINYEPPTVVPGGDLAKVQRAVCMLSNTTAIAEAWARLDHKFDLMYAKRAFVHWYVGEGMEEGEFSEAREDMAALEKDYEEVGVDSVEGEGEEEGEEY
Sequence of Tubulin (Sus scrofa) (P02554 whole entry, looked up, the tested form may be a part): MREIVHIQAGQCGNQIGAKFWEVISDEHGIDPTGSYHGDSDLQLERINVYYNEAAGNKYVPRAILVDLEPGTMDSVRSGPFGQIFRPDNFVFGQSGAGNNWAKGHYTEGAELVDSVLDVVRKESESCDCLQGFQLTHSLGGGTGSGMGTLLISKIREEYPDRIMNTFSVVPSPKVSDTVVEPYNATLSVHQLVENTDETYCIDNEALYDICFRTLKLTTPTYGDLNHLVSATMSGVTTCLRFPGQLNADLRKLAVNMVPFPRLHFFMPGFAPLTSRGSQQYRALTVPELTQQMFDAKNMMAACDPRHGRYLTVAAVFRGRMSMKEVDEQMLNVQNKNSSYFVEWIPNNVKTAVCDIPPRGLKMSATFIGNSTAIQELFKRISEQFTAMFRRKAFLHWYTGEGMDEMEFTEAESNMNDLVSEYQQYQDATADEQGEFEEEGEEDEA

SMILES: O=C(O)c1ccc2[nH]c(-c3ccccc3)cc(=O)c2c1
- pIC50 [1]: < 5.30

SMILES: CCOC(=O)c1ccc2[nH]c(-c3ccccc3)cc(=O)c2c1
- Activity [2]: Non-Toxic
- Activity [3]: 40.8 IU/L
- Activity [4]: 54.2 IU/L
- Activity [5]: 138.7 IU/L
- Activity [6]: 170.8 IU/L
- Activity [7]: 23.2 mg/dL
- Activity [8]: 20.9 mg/dL
- Activity [9]: 0.26 mg/dL
- Activity [10]: 0.17 mg/dL
- Activity [11]: Non-Toxic
- Activity [12]: Non-Toxic
- Activity [13]: Non-Toxic
- Activity [14]: Non-Toxic
- Activity [15]: Non-Toxic
- pKd [16]: 4.86

SMILES: CCNC(=O)c1ccc2[nH]c(-c3ccccc3)cc(=O)c2c1
- pIC50 [1]: 5.43

SMILES: COC(=O)c1ccc2[nH]c(-c3ccccc3)cc(=O)c2c1
- pIC50 [1]: 6.68

SMILES: C/C(=C\c1csc(C)n1)[C@@H]1C[C@@H]2O[C@]2(C)CCC[C@H](C)[C@H](O)[C@@H](C)C(=O)C(C)(C)[C@@H](O)CC(=O)N1 [IXABEPILONE]
- pIC50 [17]: 8.10
- pIC50 [18]: 8.52
- pIC50 [19]: 7.46
- Ratio IC50 [20]: 4.3
- pIC50 [21]: 6.71
- Ratio IC50 [22]: 24
- pIC50 [23]: 6.82
- Ratio IC50 [24]: 50

SMILES: CCOC(=O)c1ccc2[nH]c(-c3cccc(C(F)(F)F)c3)cc(=O)c2c1
- pIC50 [1]: 6.11

SMILES: CCOC(=O)c1ccc2[nH]c(-c3ccc(O)cc3)cc(=O)c2c1
- pIC50 [1]: 6.32

SMILES: CCOC(=O)c1ccc2[nH]c(-c3ccc(F)cc3)cc(=O)c2c1
- pIC50 [1]: 5.68

SMILES: COC(=O)Nc1nc2cc(C(=O)c3cccs3)ccc2[nH]1
- Activity [25]: Active
- Activity [26]: Active
- tubulin inhibition call (active/not active) [27]: Active
- Activity [28]: Active

SMILES: CC(=O)O[C@H]1C(=O)[C@@]2(C)[C@H]([C@H](OC(=O)c3ccccc3)[C@]3(O)C[C@H](OC(=O)[C@H](O)[C@@H](NC(=O)c4ccccc4)c4ccccc4)C(C)=C1C3(C)C)[C@]1(OC(C)=O)CO[C@@H]1C[C@@H]2O [PACLITAXEL]
- pIC50 [18]: 8.40
- Activity [25]: inactive
- Activity [26]: inactive
- tubulin inhibition call (active/not active) [27]: inactive
- pIC50 [19]: 7.00
- pIC50 [21]: 6.15
- pIC50 [23]: 6.07
- Activity [29]: 868.7 mm3
- Activity [30]: 102.8 IU/L
- Activity [31]: 19 mg/dL
- Activity [32]: 0.16 mg/dL

SMILES: CCOC(=O)c1ccc2[nH]c(-c3cccc(O)c3)cc(=O)c2c1
- pIC50 [1]: 5.71

SMILES: CCOC(=O)c1ccc2[nH]c(-c3ccc(Br)cc3)cc(=O)c2c1
- pIC50 [1]: 5.35

SMILES: CCOC(=O)c1ccc2[nH]c(-c3cccc(OC)c3)cc(=O)c2c1
- pIC50 [1]: 7.36

SMILES: CC[C@]1(O)C[C@H]2CN(CCc3c([nH]c4ccccc34)[C@@](C(=O)OC)(c3cc4c(cc3OC)N(C=O)[C@H]3[C@@](O)(C(=O)OC)[C@H](OC(C)=O)[C@]5(CC)C=CCN6CC[C@]43[C@@H]65)C2)C1 [VINCRISTINE]
- pIC50 [17]: 8.30
- pIC50 [18]: 8.52
- tubulin inhibition call (active/not active) [27]: Active
- Activity [33]: Active
- Activity [34]: Active
- Activity [35]: Active
- pIC50 [19]: 7.31
- Ratio IC50 [20]: 9.8
- pIC50 [21]: 6.09
- Ratio IC50 [22]: 163
- pIC50 [23]: 5.88
- Ratio IC50 [24]: 440

SMILES: CCOC(=O)c1ccc2[nH]c(-c3ccc(OC)cc3)cc(=O)c2c1
- pIC50 [1]: 5.66

SMILES: CC(C)OC(=O)c1ccc2[nH]c(-c3ccccc3)cc(=O)c2c1
- pIC50 [1]: 7.32

SMILES: CCOCc1ccc2[nH]c(-c3ccccc3)cc(=O)c2c1
- pIC50 [1]: 6.09
